Assay results from article PMC11145139 (RSC Advances, 2024).
≈ marks a conversion by molar mass, not a printed value. Residues, ends and D or L forms follow the SMILES beside them.

Legend:
Format in all cases: cell-based
[1] = test system: Escherichia coli MTCC 443; assay: Antibacterial activity, Mueller Hinton Broth microdilution MIC; conditions: for Potency relative to standard drug Ampicillin against E. coli: ratio of MIC values vs Ampicillin (MIC 100 μg mL^−1)
[2] = test system: Candida albicans MTCC 227; assay: Antifungal activity, Muller Hinton Broth dilution MIC; conditions: for MIC (anti-fungicidal activity) C. a.: Candida albicans MTCC 227, Muller Hinton Broth dilution, Sabouraud's dextrose broth, 28 °C, aerobic, 48 hours, triplicate experiments
Method in brief: (§1)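 Broth dilution in Mueller Hinton medium. Test compounds were screened in triplicate at 1000, 500, 250 and 200 μg mL−1; actives were diluted further and retested. Fungal growth was followed in Sabouraud's dextrose broth at 28 °C, aerobic, for 48 h. MIC was taken as the lowest concentration preventing visible growth. Nystatin served as reference standard. Stocks were kept at −70 °C in trypticase-soy broth with 20% glycerol and subcultured three times before use.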

[3] = test system: Aspergillus niger MTCC 282; assay: as above; conditions: for MIC (anti-fungicidal activity) A. n.: Aspergillus niger MTCC 282, Muller Hinton Broth dilution, Sabouraud's dextrose broth, 28 °C, aerobic, 48 hours, triplicate experiments
Method in brief: as §1

[4] = test system: Pseudomonas aeruginosa MTCC 1688; assay: Antibacterial activity, Mueller Hinton Broth microdilution MIC; conditions: ratio of MIC values vs Ampicillin (MIC 100 μg mL^−1)
[5] = test system: Staphylococcus aureus MTCC 96; assay: as above; conditions: vs Ampicillin (MIC 250 μg mL^−1)
[6] = test system: Streptococcus pyogenes MTCC 442; assay: as above; conditions: ratio of MIC values vs standard drug (MIC 100 μg mL^−1)
[7] = vs Nystatin (active at 100 μg mL^−1)

SMILES	MIC ([1]; Escherichia coli, MTCC443, 48 h, read-out: MIC (anti-bacterial activity) E. c.) [mg/L]	MIC (anti-fungicidal activity) C. a. [2] [mg/L]	MIC (anti-fungicidal activity) A. n. [3] [mg/L]	Potency relative to standard drug Ampicillin against E. coli [1]	Potency relative to standard drug Ampicillin against P. aeruginosa [4] [times]	Potency relative to control drug Ampicillin against Staphylococcus aureus [5]	Potency relative to standard drug Ampicillin against Streptococcus pyogenes [6]	Potency relative to Nystatin against Candida albicans [2, 7]	Potency relative to Nystatin against Aspergillus niger [3, 7]
CC1(C)S[C@@H]2[C@H](NC(=O)[C@H](N)c3ccccc3)C(=O)N2[C@H]1C(=O)O [Ampicillin, reference compound]	100 (≈ 286 µM)	–	–	–	–	–	–	–	–
N=C(N)NCCC[C@H](NC(=O)[C@H](Cc1c[nH]cn1)NC(=O)[C@@H]1CCCN1C(=O)[C@H](CS)NC(=O)CN)C(=O)N[C@@H](CS)C(=O)O [Compound 7a, H-Gly-Cys-Pro-His-Arg-Cys-OH] (H-GCPHRC-OH)	–	60 (≈ 89.3 µM)	65 (≈ 96.8 µM)	–	–	–	–	–	–
C[C@H](N)C(=O)N[C@@H](CS)C(=O)N1CCC[C@H]1C(=O)N[C@@H](Cc1c[nH]cn1)C(=O)N[C@@H](CCCNC(=N)N)C(=O)N[C@@H](CS)C(=O)O [Compound 7b, H-Ala-Cys-Pro-His-Arg-Cys-OH] (H-ACPHRC-OH)	–	55 (≈ 80.2 µM)	50 (≈ 72.9 µM)	around 2 times	2	almost twice potent	–	–	–
CC(C)[C@H](N)C(=O)N[C@@H](CS)C(=O)N1CCC[C@H]1C(=O)N[C@@H](Cc1c[nH]cn1)C(=O)N[C@@H](CCCNC(=N)N)C(=O)N[C@@H](CS)C(=O)O [Compound 7c, H-Val-Cys-Pro-His-Arg-Cys-OH] (H-VCPHRC-OH)	–	35 (≈ 49 µM)	40 (≈ 56 µM)	2.5 times	2	almost twice potent	2 times	–	–
CC(C)C[C@H](N)C(=O)N[C@@H](CS)C(=O)N1CCC[C@H]1C(=O)N[C@@H](Cc1c[nH]cn1)C(=O)N[C@@H](CCCNC(=N)N)C(=O)N[C@@H](CS)C(=O)O [Compound 7d, H-Leu-Cys-Pro-His-Arg-Cys-OH] (H-LCPHRC-OH)	–	20 (≈ 27.5 µM)	35 (≈ 48.1 µM)	4 times	2.5	–	five time more potent	five times more potent	almost three times more potent
N=C(N)NCCC[C@H](NC(=O)[C@H](Cc1c[nH]cn1)NC(=O)[C@@H]1CCCN1C(=O)[C@H](CS)NC(=O)[C@@H]1CCCN1)C(=O)N[C@@H](CS)C(=O)O [Compound 7e, H-Pro-Cys-Pro-His-Arg-Cys-OH] (H-PCPHRC-OH)	–	50 (≈ 70.2 µM)	55 (≈ 77.3 µM)	around 2 times	–	almost twice potent	–	–	–
N=C(N)NCCC[C@H](NC(=O)[C@H](Cc1c[nH]cn1)NC(=O)[C@@H]1CCCN1C(=O)[C@H](CS)NC(=O)[C@@H](N)Cc1ccc(O)cc1)C(=O)N[C@@H](CS)C(=O)O [Compound 7f, H-Tyr-Cys-Pro-His-Arg-Cys-OH] (H-YCPHRC-OH)	–	40 (≈ 51.4 µM)	50 (≈ 64.3 µM)	around 2 times	2	almost twice potent	–	–	–
C[C@@H]1[C@H](O)[C@@H](C)/C=C/C=C/CC/C=C/C=C/C=C/C=C/C(O[C@H]2O[C@H](C)[C@@H](O)[C@H](N)[C@@H]2O)CC2O[C@](O)(CC(O)C(O)CCC(O)CC(O)CC(O)CC(=O)O[C@H]1C)CC(O)C2C(=O)O (some centres unmarked) [Nystatin, reference compound]	–	100 (≈ 108 µM)	100 (≈ 108 µM)	–	–	–	–	–	–
